Data from ChEMBL document CHEMBL2157877, “Synthesis and pharmacological evaluation of N-substituted 2-(2-oxo-2H-chromen-4-yloxy)propanamide as cyclooxygenase inhibitors” (Bioorg Med Chem Lett, 2012).
pIC50: −log10 of the molar value.

Target: T1, Prostaglandin G/H synthase 1 (Ovis aries, UniProt P05979)
T1 sequence (P05979 whole entry): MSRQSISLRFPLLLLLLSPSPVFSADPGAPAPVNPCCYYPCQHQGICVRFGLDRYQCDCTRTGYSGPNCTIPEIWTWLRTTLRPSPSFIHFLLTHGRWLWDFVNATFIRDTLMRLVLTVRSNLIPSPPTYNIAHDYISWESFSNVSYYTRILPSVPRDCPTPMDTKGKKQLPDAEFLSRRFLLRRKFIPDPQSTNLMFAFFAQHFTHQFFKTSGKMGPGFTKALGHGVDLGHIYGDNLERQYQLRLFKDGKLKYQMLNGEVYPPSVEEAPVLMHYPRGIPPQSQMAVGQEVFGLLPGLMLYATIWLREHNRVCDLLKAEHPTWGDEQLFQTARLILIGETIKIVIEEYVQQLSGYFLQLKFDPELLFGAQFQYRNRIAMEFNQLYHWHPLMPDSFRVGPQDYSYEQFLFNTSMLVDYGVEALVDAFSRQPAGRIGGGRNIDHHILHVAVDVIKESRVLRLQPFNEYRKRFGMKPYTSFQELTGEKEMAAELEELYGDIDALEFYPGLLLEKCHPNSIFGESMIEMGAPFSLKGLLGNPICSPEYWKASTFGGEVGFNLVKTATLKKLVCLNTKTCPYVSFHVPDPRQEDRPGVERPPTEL
Test: Inhibition of ovine COX1 using arachidonic acid as substrate incubated for 1 min prior to substrate addition measured for 25 secs by TMPD-based chromogenic assay
How it was run: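 COX-1 purified from ram seminal vesicles by chromatography. Reaction in Tris HCl buffer (100 mM, pH 8.0) with hematin, EDTA (3 mM) and enzyme, preincubated with test compound at 25 °C for 1 min. Started with arachidonic acid plus TMPD. Nonenzymatic oxidation subtracted before calculating percent inhibition.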

CC(Oc1cc(=O)oc2ccccc12)C(=O)NC12CC3CC(C)(CC(C)(C3)C1)C2 (mixture of isomers) was tested, and the pIC50 was 5.48.

Work on CC(Oc1cc(=O)oc2ccccc12)C(=O)Nc1ccc(N2CCOCC2=O)cc1 (racemic) yielded a pIC50 of 5.34.

With Cc1c(Cl)cccc1NC(=O)C(C)Oc1cc(=O)oc2ccccc12 (racemic) the pIC50 was 5.34.

CC(Oc1cc(=O)oc2ccccc12)C(=O)Nc1ccc(F)cc1F (racemic) gave a pIC50 of 5.79.

In the case of COc1ccc(NC(=O)C(C)Oc2cc(=O)oc3ccccc23)cc1 (racemic), the pIC50 was 5.65.

CC(Oc1cc(=O)oc2ccccc12)C(=O)Nc1ccc(C(F)(F)F)cc1C#N (racemic) gave a pIC50 of 5.02.

Molecule CC(Oc1cc(=O)oc2ccccc12)C(=O)N1CCCC1 (racemic) has a pIC50 of 4.86.

For CC(Oc1cc(=O)oc2ccccc12)C(=O)N1CCOCC1 (racemic), the pIC50 was 5.30.

In the case of CC(Oc1cc(=O)oc2ccccc12)C(=O)Nc1cccc2c(=O)[nH]ccc12 (racemic), the pIC50 was 5.53.

Work on CC(Oc1cc(=O)oc2ccccc12)C(=O)Nc1ccncc1 (racemic) yielded a pIC50 of 5.02.
